# According to ChEMBL document CHEMBL3112469, “Substituted 2-phenylimidazopyridines: a new class of drug leads for human African trypanosomiasis” (J Med Chem, 2014):
# Activity calls are given as the source filed them. The rule behind the calls is not given here.
# Key:
# HepG2 = assay: Cytotoxicity against human HepG2 cells after 48 hrs by Alamar Blue assay; format: cell-based; details: hepg2, 48 h
# [1] = Cytotoxicity against human CRL8155 cells after 48 hrs by Alamar Blue assay; format: cell-based; details: crl8155, 48 h
# L6 = assay: Cytotoxicity against rat L6 cells after 48 hrs by Alamar Blue assay; format: cell-based; details: l6, 48 h
# [2] = system: Trypanosoma brucei brucei; assay: Antiparasitic activity against Trypanosoma brucei brucei BF427 assessed as growth inhibition by Alamar Blue assay; format: functional, organism-based
# Outline: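 Bloodstream-form T. brucei brucei BF427 grown with serial compound dilutions, each tested in triplicate. Growth quantified with AlamarBlue. Pentamidine isothionate included in every assay as positive control.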
# [3] = system: Trypanosoma brucei rhodesiense; assay: Antiparasitic activity against Trypanosoma brucei rhodesiense; format: functional, organism-based
# [4] = Apparent permeability across MDCK2 cells expressing human MDR1; format: ADME, cell-based, Canis lupus familiaris; details: dog, mdck-ii
# Outline: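 MDCKII cells transfected with human MDR1 (P-gp) grown as monolayers; permeability (Papp) measured in triplicate with and without the MDR1 inhibitor GF-120918.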
# [5] = system: Trypanosoma brucei rhodesiense; assay: Antitrypanosomal activity against Trypanosoma brucei rhodesiense ST1B900 infected in Swiss Webster mouse assessed as cure from infection at 1 mg/kg, po bid administered 48 hrs postinfection for 5 days measured on day 4 to 13; format: functional, organism-based; design: dose 1 mg/kg
# [6] = system: Trypanosoma brucei rhodesiense; assay: Antitrypanosomal activity against Trypanosoma brucei rhodesiense ST1B900 infected in Swiss Webster mouse assessed as cure from infection at 50 mg/kg, po qd administered 48 hrs postinfection for 5 days measured on day 60; format: functional, organism-based; design: dose 50 mg/kg
# [7] = system: Trypanosoma brucei rhodesiense; assay: Antitrypanosomal activity against Trypanosoma brucei rhodesiense ST1B900 infected in Swiss Webster mouse assessed as cure from infection at 5 to 50 mg/kg, po bid administered 48 hrs postinfection for 5 days measured on day 60; format: functional, organism-based
# Rattus norvegicus [8] = assay: Apparent volume of distribution at steady state in Sprague-Dawley rat at 20 mg/kg, po and 5 mg/kg, iv by LC-MS analysis; format: ADME, organism-based; details: in vivo
# Outline: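 Jugular-cannulated Sprague-Dawley rats, two per route. Oral gavage 20 mg/kg or iv 5 mg/kg infused over 0–3 min, each in 1 mL of 7% Tween 80/3% EtOH/5% DMSO/saline. Jugular blood sampled from 5 to 1440 min. Plasma extracted with acetonitrile and analysed by LC-MS/MS.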
# Rattus norvegicus [9] = assay: Oral bioavailability in Sprague-Dawley rat at 21.3 mg/kg by LC-MS analysis; format: ADME, organism-based; details: in vivo
# Nucleic Acid [10] = assay: Ratio of drug level in brain to plasma in mouse at 5 mg/kg, ip after 60 mins; format: ADME, organism-based; design: dose 5 mg/kg, route intraperitoneal; details: 1 h
# Outline: (§1)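 Mice, groups of three, received 5 mg/kg ip in 0.4 mL vehicle (7% Tween 80, 3% ethanol, 5% DMSO, 0.9% saline) and were sacrificed at set times. Brains were weighed, frozen and homogenized in acetonitrile; plasma came from heparinized capillary blood. Both were measured by LC-MS/MS. Brain concentration used 1 g = 1 mL and was corrected for 2.5% vasculature volume.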
# [11] = (§2) AUC in mouse plasma at 50 mg/kg, po by LC-MS analysis; format: ADME, organism-based; design: dose 50 mg/kg, route oral; details: plasma
# Outline: (§3)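 Mice, groups of three, were given 50 mg/kg by oral gavage in 0.2 mL vehicle (7% Tween 80, 3% ethanol, 5% DMSO, 0.9% saline). Blood was sampled at 30, 60, 120, 180, 240 and 360 min. Plasma was separated and extracted with acetonitrile, and compound was quantified by LC-MS/MS.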
# [12] = (§4) Cmax in mouse plasma at 50 mg/kg, po LC-MS analysis; format: ADME, organism-based; design: dose 50 mg/kg, route oral; details: plasma; outline: as §3
# [13] = (§5) Tmax in mouse plasma at 50 mg/kg, po by LC-MS analysis; format: ADME, organism-based; design: dose 50 mg/kg, route oral; details: plasma; outline: as §3
# Liver microsome = assay: Half life in human liver microsomes by LC-MS analysis; format: ADME
# Outline: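 Compounds incubated with mouse or human liver microsomes. Samples removed at time points and analysed by LC-MS/MS. Dextromethorphan and testosterone used as reference drugs to standardize each assay.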
# Nucleic Acid [14] = assay: Ratio of drug level in brain to plasma in mouse at 5 mg/kg, ip after 15 mins; format: ADME, organism-based; design: dose 5 mg/kg, route intraperitoneal; details: 0.25 h; outline: as §1
# Mus musculus [15] = assay: as §2; format: ADME, organism-based; design: dose 50 mg/kg, route oral; details: in vivo; outline: as §3
# [16] = Aqueous solubility of the compound at pH 2 after 5 to 10 mins by HPLC analysis; format: physicochemical; details: buffer
# [17] = Aqueous solubility of the compound at pH 7.4 after 5 to 10 mins by HPLC analysis; format: physicochemical; details: buffer
# Mus musculus [18] = assay: Elimination half life in mouse plasma at 50 mg/kg, po by LC-MS analysis; format: ADME, organism-based; design: dose 50 mg/kg, route oral; details: in vivo
# Outline: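 Mice dosed by oral gavage at 50 mg/kg in 0.2 mL vehicle (7% Tween 80, 3% ethanol, 5% DMSO, 0.9% saline), groups of three. Plasma separated and extracted with acetonitrile, and compound quantified by LC-MS/MS.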
# [19] = Clearance in mouse plasma at 50 mg/kg, po by LC-MS analysis; format: ADME, organism-based; design: dose 50 mg/kg, route oral
# Outline: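 Mice, three per compound, given 50 mg/kg by oral gavage in 0.2 mL of 7% Tween 80/3% ethanol/5% DMSO/0.9% saline. Plasma extracted with acetonitrile and quantified by LC-MS/MS.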
# Mus musculus [20] = assay: as §4; format: ADME, organism-based; design: dose 50 mg/kg, route oral; details: in vivo; outline: as §3
# Mus musculus [21] = assay: as §5; format: ADME, organism-based; design: dose 50 mg/kg, route oral; details: in vivo; outline: as §3
Structure (SMILES),EC50 [2],CC50 (HepG2),CC50 [1],also measured
O=C(c1ccco1)N(C(=O)c1ccco1)c1ccc(F)c(-c2nc3ncccc3o2)c1,0.12 µM,> 50 µM,> 50 µM,CC50 (L6): > 50 µM
O=C(Nc1ccc(F)c(-c2nc3ncc(-c4ccc(F)cc4)cc3o2)c1)c1ccco1,0.05 µM,32 µM,> 50 µM,EC50 [3]: 0.1 µM
COc1ncc(-c2cnc3[nH]c(-c4cc(NC(=O)N5CCCC5)ccc4F)nc3c2)cn1,0.06 µM,9.8 µM,3.9 µM,
O=C(Nc1ccc(F)c(-c2nc3ncc(-c4ccccc4)cc3o2)c1)c1ccco1,0.04 µM,,,EC50 [3]: 0.08 µM; CC50 (L6): 7 µM
O=C(Nc1ccc(F)c(-c2nc3cc(-c4ccc(Cl)nc4)cnc3[nH]2)c1)N1CCCC1,0.01 µM,> 50 µM,3.8 µM,
O=C(Nc1ccc(F)c(-c2nc3cc(-c4cccc(OC(F)(F)F)c4)cnc3[nH]2)c1)N1CCCC1,0.03 µM,> 50 µM,11 µM,
O=C(Nc1ccc(F)c(-c2nc3cc(-c4cncc(Cl)c4)cnc3[nH]2)c1)N1CCCC1,0.005 µM,> 50 µM,38 µM,
O=C(Nc1ccc(F)c(-c2nc3cc(-c4cccc(Cl)c4)cnc3[nH]2)c1)N1CCCC1,0.002 µM,> 50 µM,2.8 µM,
COc1ccc(-c2cnc3[nH]c(-c4cc(NC(=O)N5CCCC5)ccc4F)nc3c2)cn1,0.005 µM,> 50 µM,> 50 µM,
O=C(Nc1ccc(Cl)c(-c2nc3ncccc3o2)c1)c1ccco1,0.22 µM,> 50 µM,> 50 µM,Papp [4]: 41.7 ×10⁻⁶ cm/s; t1/2 (Liver microsome): 6.4 min; BPR (Nucleic Acid [10]): 0.38; BPR (Nucleic Acid [14]): 0.54; AUC (Mus musculus [15]): 187 µM·min; solubility [16]: 22 µM; solubility [17]: 20 µM; beta t1/2 (Mus musculus [18]): 53 min; CC50 (L6): > 50 µM; CL/F [19]: 98 mL/min/kg; Cmax (Mus musculus [20]): 60 nM; Tmax (Mus musculus [21]): 30 min
Cc1cncc(-c2cnc3[nH]c(-c4cc(NC(=O)N5CCCC5)ccc4F)nc3c2)c1,0.01 µM,> 50 µM,> 50 µM,
O=C(Nc1ccc(Cl)c(-c2nc3ncccc3o2)c1)C(F)(F)F,,,,EC50 [3]: > 50 µM
O=C(Nc1ccc(F)c(-c2nc3cc(-c4cncc(N5CCCC5)c4)cnc3[nH]2)c1)N1CCCC1,0.02 µM,> 50 µM,8 µM,

# Further molecules by falling EC50 [2], results first:
EC50 [2],Structure (SMILES),CC50 (HepG2),CC50 [1],also measured
0.09 µM,O=C(Nc1ccc(Cl)c(-c2nc3ncccc3o2)c1)N1CCCC1,> 50 µM,> 50 µM,
0.07 µM,O=C(Nc1ccc(F)c(-c2nc3cc(Cl)cnc3[nH]2)c1)c1ccco1,> 50 µM,1.7 µM,CC50 (L6): > 50 µM
0.05 µM,O=C(Nc1ccc(F)c(-c2nc3cc(Cl)cnc3[nH]2)c1)N1CCCC1,> 50 µM,> 50 µM,CC50 (L6): 15 µM
0.03 µM,O=C(Nc1ccc(F)c(-c2nc3cc(-c4cncnc4)cnc3[nH]2)c1)N1CCCC1,> 50 µM,12 µM,
0.005 µM,O=C(Nc1ccc(F)c(-c2nc3cc(-c4cccnc4)cnc3[nH]2)c1)N1CCCC1,> 50 µM,14 µM,
0.004 µM,O=C(Nc1ccc(F)c(-c2nc3cc(-c4ccnc(Cl)c4)cnc3[nH]2)c1)N1CCCC1,> 50 µM,> 50 µM,
0.002 µM,O=C(Nc1ccc(F)c(-c2nc3cc(-c4ccsc4)cnc3[nH]2)c1)N1CCCC1,> 50 µM,6 µM,
0.002 µM,Cc1cccc(-c2cnc3[nH]c(-c4cc(NC(=O)N5CCCC5)ccc4F)nc3c2)c1,10 µM,5 µM,
0.002 µM,O=C(Nc1ccc(F)c(-c2nc3cc(-c4ccccc4)cnc3[nH]2)c1)N1CCCC1,,,Papp [4]: 40.1 ×10⁻⁶ cm/s; Activity [5]: inactive; Activity [6]: Active; Activity [7]: Active; Vdss(app) (Rattus norvegicus [8]): 2.4 L/kg; F (Rattus norvegicus [9]): 35%; BPR (Nucleic Acid [10]): 0.5; AUC [11]: 18.8 µM·h; Cmax [12]: 4300 nM; Tmax [13]: 30 min
